# In ChEMBL document CHEMBL1135602 (J Med Chem, 2002):
# Biological target: Bifunctional dihydrofolate reductase-thymidylate synthase (Plasmodium falciparum K1, UniProt P13922, S108N)
# Assay: Inhibition of the S108N mutant of dihydrofolate reductase (DHFR)
# Settings: not given
# How it was run: (§1)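 Assay at 25 °C: 50 mM TES pH 7.0, 75 mM β-mercaptoethanol, 1 mg/mL BSA, 100 µM H2folate and 100 µM NADPH. NADPH oxidation followed at 340 nm. Ki derived from IC50 as Ki(1+[S]/Km), assuming competitive inhibition.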
# Bifunctional dihydrofolate reductase-thymidylate synthase (Plasmodium falciparum K1, UniProt P13922, S108N), sequence (P13922 whole entry, looked up, stated change not applied): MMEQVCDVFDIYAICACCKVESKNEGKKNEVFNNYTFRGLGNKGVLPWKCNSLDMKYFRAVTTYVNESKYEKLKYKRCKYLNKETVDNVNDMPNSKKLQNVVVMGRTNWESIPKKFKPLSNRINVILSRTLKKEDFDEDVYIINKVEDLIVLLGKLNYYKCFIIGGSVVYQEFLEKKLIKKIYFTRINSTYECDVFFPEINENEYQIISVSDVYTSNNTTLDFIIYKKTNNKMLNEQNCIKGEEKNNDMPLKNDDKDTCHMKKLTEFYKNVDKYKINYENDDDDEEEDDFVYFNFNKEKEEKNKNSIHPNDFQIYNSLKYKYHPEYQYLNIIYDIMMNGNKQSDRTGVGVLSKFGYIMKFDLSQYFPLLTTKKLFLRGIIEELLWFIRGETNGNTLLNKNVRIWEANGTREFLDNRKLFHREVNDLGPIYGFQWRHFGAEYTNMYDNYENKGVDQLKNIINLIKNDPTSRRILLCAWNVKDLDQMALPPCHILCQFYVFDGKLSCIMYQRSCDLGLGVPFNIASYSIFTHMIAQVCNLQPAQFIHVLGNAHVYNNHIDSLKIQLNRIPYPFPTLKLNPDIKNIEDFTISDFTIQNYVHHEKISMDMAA
row,Compound,Ki [µM]
1,Nc1nc(N)c(-c2ccc(Cl)cc2)c(CCCc2ccccc2)n1,0.0139
2,CCc1nc(N)nc(N)c1-c1ccc(OC)cc1,0.039
3,CCc1nc(N)nc(N)c1-c1ccc(Cl)c(Cl)c1 [ETOPRINE],0.009
4,COC(=O)CCCc1nc(N)nc(N)c1-c1ccc(Cl)cc1,0.0169
5,CCc1nc(N)nc(N)c1-c1ccccc1,0.0045
6,Cc1nc(N)nc(N)c1-c1ccc(Cl)cc1,0.104
7,COC(=O)CCCc1nc(N)nc(N)c1-c1ccccc1,0.0018

# Tested on: Plasmodium falciparum
# Assay: Relative antiplasmodial activity (IC50) compared to Pyr against Plasmodium falciparum K1CB1 DHFR double-mutant (C59R/S108N)
# Type: functional
# Settings: not given
row,Compound,Relative activity
1,CCc1nc(N)nc(N)c1-c1ccc(OC)cc1,>0.8
2,CCc1nc(N)nc(N)c1-c1ccccc1,0.1

# Tested on: not listed separately
# Assay: Safety ratio is cytotoxicity to KB cells/IC50 K1.
# Type: toxicity, cell-based
# Settings: human, KB cells (epidermoid carcinoma); read-out: Safety ratio
# How it was run: (§2)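 Ratio of the cytotoxicity IC50 (vero, KB or BC cells, Skehan protocol) to the antiplasmodial IC50 against K1CB1 (C59R+S108N DHFR). […] Label was added at 24 h and cultures ran a further 18-24 h. Final DMSO was 0.1%.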
row,Compound,selectivity ratio
1,CCc1nc(N)nc(N)c1-c1ccccc1,> 151

# Tested on: Plasmodium falciparum
# Assay: In vitro relative antiplasmodial activity (IC50) compared to Pyr against Plasmodium falciparum TM4/8.2 wild-type
# Type: functional
# Settings: not given
row,Compound,Relative activity
1,CCc1nc(N)nc(N)c1-c1ccc(OC)cc1,3.8
2,CCc1nc(N)nc(N)c1-c1ccccc1,8.7

# Biological target: Bifunctional dihydrofolate reductase-thymidylate synthase (Plasmodium falciparum K1) (UniProt P13922)
# Sequence (P13922 whole entry, looked up): as the sequence (P13922 whole entry, looked up, stated change not applied) above
# Assay: Inhibition of mutant C59R+S108N dihydrofolate reductase (DHFR) relative to Pyr
# Settings: not given
row,Compound,Relative activity
1,Nc1nc(N)c(-c2ccc(Cl)cc2)c(CCCc2ccccc2)n1,0.4
2,CCc1nc(N)nc(N)c1-c1ccc(Cl)c(Cl)c1 [ETOPRINE],0.2
3,COC(=O)CCCc1nc(N)nc(N)c1-c1ccc(Cl)cc1,0.5
4,Cc1nc(N)nc(N)c1-c1ccc(Cl)cc1,2.6
5,COC(=O)CCCc1nc(N)nc(N)c1-c1ccccc1,0.1

# Tested on: KB
# Assay: Cytotoxicity against human epidermoid carcinoma KB cell.
# Type: functional, cell-based
# Settings: not given
row,Compound,IC50 [µM]
1,CCc1nc(N)nc(N)c1-c1ccccc1,> 500

# Biological target: Bifunctional dihydrofolate reductase-thymidylate synthase (Plasmodium falciparum K1) (UniProt P13922)
# Assay: Inhibition of the C59R+S108N mutant of dihydrofolate reductase (DHFR) relative to Pyr.
# Settings: not given
# How it was run: (§3)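 Assayed at 25 °C in 50 mM TES pH 7.0, 75 mM β-mercaptoethanol, 1 mg/mL BSA, with 100 µM H2folate and 100 µM NADPH. A340 was followed. Ki was derived from IC50 = Ki(1+[S]/Km), assuming competitive inhibition.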
row,Compound,Relative activity
1,CCc1nc(N)nc(N)c1-c1ccc(OC)cc1,1.6

# Biological target: Bifunctional dihydrofolate reductase-thymidylate synthase (Plasmodium falciparum K1) (UniProt P13922)
# Assay: Inhibition of the S108N mutant of dihydrofolate reductase (DHFR) relative to Pyr.
# Settings: not given
# How it was run: as §3
row,Compound,Relative activity
1,CCc1nc(N)nc(N)c1-c1ccc(OC)cc1,1.4
2,CCc1nc(N)nc(N)c1-c1ccccc1,0.2

# Tested on: Plasmodium falciparum
# Assay: In vitro antiplasmodial activity (IC50) against Plasmodium falciparum wtTM4/8.2
# Type: functional, organism-based
# Settings: not given
row,Compound,IC50 [µM]
1,Nc1nc(N)c(-c2ccc(Cl)cc2)c(CCCc2ccccc2)n1,0.05
2,CCc1nc(N)nc(N)c1-c1ccc(OC)cc1,0.3
3,CCc1nc(N)nc(N)c1-c1ccc(Cl)c(Cl)c1 [ETOPRINE],0.06
4,COC(=O)CCCc1nc(N)nc(N)c1-c1ccc(Cl)cc1,0.04
5,CCc1nc(N)nc(N)c1-c1ccccc1,0.7
6,Cc1nc(N)nc(N)c1-c1ccc(Cl)cc1,0.5
7,COC(=O)CCCc1nc(N)nc(N)c1-c1ccccc1,0.4

# Biological target: Bifunctional dihydrofolate reductase-thymidylate synthase (Plasmodium falciparum K1) (UniProt P13922)
# Assay: Inhibition of the wild-type dihydrofolate reductase (DHFR) relative to Pyr.
# Settings: not given
# How it was run: as §3
row,Compound,Relative activity
1,CCc1nc(N)nc(N)c1-c1ccc(OC)cc1,1.5
2,CCc1nc(N)nc(N)c1-c1ccccc1,3.8

# Tested on: not listed separately
# Assay: Safety ratio is cytotoxicity to vero cells/IC50 K1.
# Type: toxicity, cell-based
# Settings: monkey, read-out: Safety ratio
# How it was run: as §2
row,Compound,selectivity ratio
1,CCc1nc(N)nc(N)c1-c1ccccc1,96

# Tested on: Bifunctional dihydrofolate reductase-thymidylate synthase (Plasmodium falciparum K1), P13922 [UNDEFINED MUTATION]
# Sequence (P13922 whole entry, looked up, stated change not applied): as above
# Assay: Ratio of Inhibition of the C59R+S108N mutant of dihydrofolate reductase (DHFR) to inhibition of wild type dihydrofolate reductase.
# Settings: not given
row,Compound,Ratio
1,Nc1nc(N)c(-c2ccc(Cl)cc2)c(CCCc2ccccc2)n1,33.3
2,CCc1nc(N)nc(N)c1-c1ccc(OC)cc1,95.6
3,CCc1nc(N)nc(N)c1-c1ccc(Cl)c(Cl)c1 [ETOPRINE],12.6
4,COC(=O)CCCc1nc(N)nc(N)c1-c1ccc(Cl)cc1,91.3
5,CCc1nc(N)nc(N)c1-c1ccccc1,3.8
6,Cc1nc(N)nc(N)c1-c1ccc(Cl)cc1,71
7,COC(=O)CCCc1nc(N)nc(N)c1-c1ccccc1,9.2

# Biological target: Bifunctional dihydrofolate reductase-thymidylate synthase (Plasmodium falciparum K1) (UniProt P13922)
# Assay: Inhibition of Plasmodium falciparum wild-type dihydrofolate reductase (DHFR) relative to Pyrimethamine.
# Settings: not given
row,Compound,Relative activity
1,Nc1nc(N)c(-c2ccc(Cl)cc2)c(CCCc2ccccc2)n1,1.2
2,CCc1nc(N)nc(N)c1-c1ccc(Cl)c(Cl)c1 [ETOPRINE],1.7
3,COC(=O)CCCc1nc(N)nc(N)c1-c1ccc(Cl)cc1,0.5
4,Cc1nc(N)nc(N)c1-c1ccc(Cl)cc1,3.3
5,COC(=O)CCCc1nc(N)nc(N)c1-c1ccccc1,1

# Tested on: Bifunctional dihydrofolate reductase-thymidylate synthase (Plasmodium falciparum K1), P13922 [UNDEFINED MUTATION]
# Assay: Ratio of Inhibition of the S108N mutant of dihydrofolate reductase (DHFR) to inhibition of wild type dihydrofolate reductase.
# Settings: not given
row,Compound,Ratio
1,Nc1nc(N)c(-c2ccc(Cl)cc2)c(CCCc2ccccc2)n1,19.9
2,CCc1nc(N)nc(N)c1-c1ccc(OC)cc1,43.3
3,CCc1nc(N)nc(N)c1-c1ccc(Cl)c(Cl)c1 [ETOPRINE],9
4,COC(=O)CCCc1nc(N)nc(N)c1-c1ccc(Cl)cc1,56.3
5,CCc1nc(N)nc(N)c1-c1ccccc1,2
6,Cc1nc(N)nc(N)c1-c1ccc(Cl)cc1,51.8
7,COC(=O)CCCc1nc(N)nc(N)c1-c1ccccc1,0.06

# Tested on: not listed separately
# Assay: Safety ratio is cytotoxicity to KB cells/IC50 TM4.
# Type: toxicity, cell-based
# Settings: human, KB cells (epidermoid carcinoma); read-out: Safety ratio
# How it was run: (§4)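 Ratio of the cytotoxicity IC50 (KB or BC cells, Skehan protocol) to the antiplasmodial IC50 against TM4/8.2 (wild-type DHFR). […] Label was added after 24 h and cultures ran a further 18-24 h.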
row,Compound,selectivity ratio
1,CCc1nc(N)nc(N)c1-c1ccccc1,> 714

# Tested on: Plasmodium falciparum
# Assay: Safety ratio as cytotoxicity in vero cells relative to IC50 TM4
# Type: functional
# Settings: not given
row,Compound,Safety ratio
1,CCc1nc(N)nc(N)c1-c1ccccc1,444

# Tested on: BC
# Assay: Cytotoxicity against human breast cancer cells.
# Type: functional, cell-based
# Settings: not given
row,Compound,IC50 [µM]
1,CCc1nc(N)nc(N)c1-c1ccccc1,> 500

# Biological target: Bifunctional dihydrofolate reductase-thymidylate synthase (Plasmodium falciparum K1) (UniProt P13922)
# Assay: Inhibition of mutant S108N dihydrofolate reductase (DHFR) relative to Pyr
# Settings: not given
row,Compound,Relative activity
1,Nc1nc(N)c(-c2ccc(Cl)cc2)c(CCCc2ccccc2)n1,0.5
2,CCc1nc(N)nc(N)c1-c1ccc(Cl)c(Cl)c1 [ETOPRINE],0.3
3,COC(=O)CCCc1nc(N)nc(N)c1-c1ccc(Cl)cc1,0.6
4,Cc1nc(N)nc(N)c1-c1ccc(Cl)cc1,3.6
5,COC(=O)CCCc1nc(N)nc(N)c1-c1ccccc1,0.06

# Biological target: Bifunctional dihydrofolate reductase-thymidylate synthase (Plasmodium falciparum K1, UniProt P13922)
# Sequence (P13922 whole entry): as the sequence (P13922 whole entry, looked up, stated change not applied) above
# Assay: Inhibition of the C59R+S108N mutant of dihydrofolate reductase (DHFR)
# Settings: not given
# How it was run: as §1
row,Compound,Ki [µM]
1,Nc1nc(N)c(-c2ccc(Cl)cc2)c(CCCc2ccccc2)n1,0.0233
2,CCc1nc(N)nc(N)c1-c1ccc(OC)cc1,0.086
3,CCc1nc(N)nc(N)c1-c1ccc(Cl)c(Cl)c1 [ETOPRINE],0.0126
4,COC(=O)CCCc1nc(N)nc(N)c1-c1ccc(Cl)cc1,0.0274
5,CCc1nc(N)nc(N)c1-c1ccccc1,0.0087
6,Cc1nc(N)nc(N)c1-c1ccc(Cl)cc1,0.142
7,COC(=O)CCCc1nc(N)nc(N)c1-c1ccccc1,0.0055

# Tested on: not listed separately
# Assay: Safety ratio is cytotoxicity to BC cells/IC50 K1.
# Type: toxicity, cell-based
# Settings: human, BC cells (breast cancer); read-out: Safety ratio
# How it was run: as §2
row,Compound,selectivity ratio
1,CCc1nc(N)nc(N)c1-c1ccccc1,> 151

# Tested on: not listed separately
# Assay: Safety ratio is cytotoxicity to BC cells/IC50 TM4.
# Type: toxicity, cell-based
# Settings: human, BC cells (breast cancer); read-out: Safety ratio
# How it was run: as §4
row,Compound,selectivity ratio
1,CCc1nc(N)nc(N)c1-c1ccccc1,> 714

# Tested on: Vero
# Assay: Cytotoxicity by the selective inhibition against African green monkey kidney […] (vero cells).
# Type: functional, cell-based
# Settings: Chlorocebus sabaeus
row,Compound,IC50 [µM]
1,CCc1nc(N)nc(N)c1-c1ccccc1,320

# Tested on: Plasmodium falciparum
# Assay: IC50 ratio against Plasmodium falciparum K1CB1/TM4
# Type: functional
# Settings: not given
row,Compound,Ratio
1,Nc1nc(N)c(-c2ccc(Cl)cc2)c(CCCc2ccccc2)n1,212
2,CCc1nc(N)nc(N)c1-c1ccc(OC)cc1,>84
3,CCc1nc(N)nc(N)c1-c1ccc(Cl)c(Cl)c1 [ETOPRINE],290
4,COC(=O)CCCc1nc(N)nc(N)c1-c1ccc(Cl)cc1,557.5
5,CCc1nc(N)nc(N)c1-c1ccccc1,4.7
6,Cc1nc(N)nc(N)c1-c1ccc(Cl)cc1,120.2
7,COC(=O)CCCc1nc(N)nc(N)c1-c1ccccc1,78.3
